This is a sample that favours compounds with a hit; in the whole collection about 3.1% have one here.
Beta cell apopt – inhibitors of cytokine-induced beta cell apoptosis, primary screen, luminescence | INS-1E cytokine-induced death, ATP luminescence, 48 h; percent of positive-control rescue, neutral wells zero | protection from apoptosis, % (test concentration not listed) | 0.8% of 300,000 active | AID 435005, 2010;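 active = Every replicate reaches about 75%, or at least half do and their mean reaches it too, limit read from the data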;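 note: 0% = cytokine-treated negative control wells and 100% = positive control rescue; higher means more ATP so stronger rescue from cytokine killing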
TAG inh – inhibitors of triacylglycerol accumulation, primary screen, cell-based, uHTS, fluorescence, H9c2; H9c2 cells, Nile Red lipid (TAG) fluorescence; cells loaded with 200 µM oleic acid; inhibition, % at 12.5 µM; 0.66% of 230,000 active;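 active = pattern-corrected inhibition of lipid staining of at least 50% with the nuclear-stain viability signal not falling by more than 50%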;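 note: 0% = DMSO wells and 100% = triacsin C control wells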
Calb FLC – C. albicans growth inhibition with fluconazole, primary screen, CaCi-2 strain, Alamar Blue fluorescence. C. albicans CaCi-2 (fluconazole-resistant clinical isolate) + fluconazole, 48 h. growth inhibition, % (concentration not given with the values). 0.57% of 300,000 active. AID 1979, 2009;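 active = growth inhibition above about 58% in most replicates, limit read from the data, passing the limit was not always enough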;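 note: all wells also contain fluconazole at 8 µg/ml as a sub-toxic cotreatment; 0% = median of DMSO wells and 100% = median of geldanamycin control wells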
Bfl-1 A1 inh – caspase 3/7 activation in MEF A1-2A-BIM cells, primary screen, A1 inhibitor project, cell-based, luminescence, HTS | caspase activation, % (concentration not given with the values) | 0.066% of 330,000 active | Caspase-Glo 3/7 luminescence, 3 h; percent of clofoctol response, vehicle zero;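 active = over half of replicate activation scores above 10%, or exactly half above 10 with the replicate mean above 10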
CSC inhib – cancer stem cell viability inhibitors, primary screen, luminescence; inhibition, % at 7.5 µM; AID 2717, 2010; cancer stem cell-like cells viability; 1.1% of 300,000 active; in the data active = inhibition above about 75%; tested in HMLE shEcad cells
T cruzi inh – inhibitors of intracellular T. cruzi growth, primary screen, luminescence, NIH3T3 host cells; T. cruzi beta-gal in NIH3T3, 90 h; 1.4% of 300,000 active; AID 1885, 2009; inhibition, % (concentration not given with the values);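 active = mean inhibition across valid replicates above about 55%, limit read from the data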;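 note: signal also drops with host cell toxicity which is not excluded here; 0% = plate median of DMSO wells and 100% = zero luminescence signal; higher percent means less beta-gal luminescence so fewer parasites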
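Material: NIH/3T3 host cells with β-galactosidase reporter T. cruzi; Input: 5,000 host fibroblasts per well; Medium: DMEM, 2% fetal bovine serum; Compound: 50 nL DMSO compound solution per well; Schedule: 3 h host attachment, then at least 90 h co-culture; Detection: luminescent β-galactosidase signal after 60 min lysis.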
* = called active by the depositor; x = no result shown.

SMILES	Beta cell apopt	TAG inh	Calb FLC	Bfl-1 A1 inh	CSC inhib	T cruzi inh
CN(C)c1ccc(/C=C/C=C2/SC(=S)N(c3ccccc3)C2=O)cc1	20.4	x	-48.8	0.0	82.3*	-0.1
Cc1ccc(S(=O)(=O)NC2CC2)cc1[N+](=O)[O-]	1.3	x	10.7	1.3	-11.6	-0.3
CN1CCN(C2=Cc3cc(Cl)ccc3Sc3cc(F)ccc32)CC1	x	26.4	30.5	0.8	112.6*	38.5
COCCn1c(SCC(=O)/C=C2\N(C)c3ccccc3C2(C)C)nnc1-c1ccncc1	79.9*	x	-1.7	-1.1	6.7	19.1
CC(=O)NC(c1ccco1)c1ccc2cccnc2c1O (stereo unspecified)	90.2*	x	-6.3	2.3	-1.0	45.1
S=C(Nc1ccc(Cl)cc1)Nc1cccc2cnccc12	91.1*	x	25.7	-0.1	52.1	25.1
CC(=O)n1c(-c2ccccc2)c(CO)c2ccccc21	-7.7	x	1.3	1.4	-0.6	-1.4
CN(Cc1nc(-c2cnccn2)no1)CC1CCN(Cc2ccccc2)CC1	43.4	8.7	-4.7	-1.8	3.4	15.8
O=C(c1cc(-c2ccccc2)on1)N1CCN(c2ccccc2)CC1	-1.5	-0.2	1.2	-0.6	62.7	-0.6
O=C(/C=C/c1ccc(NC(=O)c2ccccc2-c2ccccc2C(=O)O)cc1)c1ccccc1	-3.5	6.1	98.2*	-0.3	14.4	-4.7
O=C(Nc1cccc(Cl)c1)Nc1nnc(CSCCOc2ccc(Cl)cc2)s1	139.3*	x	11.6	1.3	31.1	37.5
CCCCN(C(=O)c1nn(C)c(=O)c2ccccc12)c1c(N)n(CC(C)C)c(=O)[nH]c1=O	1.7	0.9	x	0.2	x	x
COc1ccc(OC)c(N(CC(=O)NN=C2CCN(C)CC2)S(=O)(=O)c2ccccc2)c1	x	x	3.9	0.2	-6.3	10.0
Fc1ccc(NC(=S)Nc2cccc3cnccc23)cc1	-0.4	-10.8	-0.4	-1.0	35.6	-8.8
Cc1nc(NC(=O)c2ccc(Cl)cc2)sc1Cc1ccc2c(c1)OCO2	22.7	x	0.1	0.4	78.9*	-16.7
Cc1ccc(OCCN2CCC2(C)C(=O)Nc2ccc3c(c2)OCO3)cc1 (stereo unspecified)	x	8.0	x	x	x	x
CN(C)c1ccc(-c2cc(O)c3ncccc3c2)cc1	87.7*	45.2	x	-8.3	114.5*	x
CCn1c(N2CCN(S(=O)(=O)CC)CC2)nc2ccccc21	3.9	-11.6	-18.2	1.0	-9.3	-8.7
Cc1ccc(C)c(NC(=S)NC(NC(=O)OCc2ccccc2)C(Cl)(Cl)Cl)c1 (stereo unspecified)	1.8	x	-3.0	-0.8	-19.0	17.3
CC1=CC(C)(C)Nc2ccc(OC(=O)C(C)N3C(=O)c4ccccc4C3=O)cc21 (stereo unspecified)	-24.0	3.6	59.5	0.7	20.3	-11.6
Cc1cc(N2CCN(C)CC2)nc2ccc(NC(=S)NCCCN3CCc4ccccc4C3)cc12	-10.5	20.8	-5.8	0.1	28.6	48.7
CCOC(=O)c1sc2ncnc(N3CCN(CC)CC3)c2c1C	-3.4	x	-1.1	1.1	8.3	77.2*
COc1ccc(NC(=O)NNC(=O)COc2ccc([N+](=O)[O-])c(C)c2)cc1OC	0.3	-5.3	3.2	0.9	-16.5	7.3
CC1CCN(C(=O)CSc2nc3c(c(=O)n2C)SC(C)C3)CC1 (stereo unspecified)	x	1.0	2.6	-0.8	-3.3	-1.0
CCN(CC(=O)Nc1ccc(NC(C)=O)cc1)C(=O)c1ccc(C(=O)c2ccccc2)cc1	2.9	-2.9	x	-0.7	x	x
O=Cc1cc2ccccc2nc1SCc1ccc(Cl)c(Cl)c1	56.9	-16.4	-7.1	1.9	93.6*	3.5
CC1CC(=O)N(CC(=O)Nc2ccc(Br)cc2)c2ccccc2S1(=O)=O (stereo unspecified)	-2.3	x	18.4	-0.7	-9.1	14.9
